The values below come from paper PMC3100183 (Biochemistry, 2011).

Molecules are shown by their SMILES. Read-outs that look alike come from different tables or passages of the source. A value given as a limit tells only on which side of the number the result lay.

Assay [1] concerns 47 KDa protein in U937 cell membranes. The class given is binding. The following applies: for Ki: read-out: Ki (95% Confidence Intervals), inhibition of 20-125I-14,15-EE8ZE-APSA photolabeling, U937 membranes, one-site competitive binding model.
In assay [2] the test system is EET binding site/receptor on U937 cell membranes. The following applies: cited from earlier work.
Assay [3] concerns bovine coronary arteries. The following applies: for EC50: read-out: EC50, relaxation of bovine coronary artery rings, rings pre-constricted with U46619 (20 nM). Summed up:
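Left anterior descending bovine coronary artery rings, preconstricted with U46619 (20 nM). Relaxation expressed as %, with basal tension taken as 100% relaxation. Mean ± SEM, n=6–7.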

For assay [4], the system named is 79 orphan GPCRs overexpressed in HEK293T cells. Nature of the assay: Photolabeling of GPCRs overexpressed in HEK293T cells. The following applies: 1 nM photoprobe; 79 GPCRs of Table 2. It is filed as binding. The procedure, abridged:
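HEK293T transiently transfected in 96-well format with N-terminal FLAG-tagged GPCRs (pMEX vector); expression confirmed by anti-FLAG flow cytometry. Lysed 30 min on ice (Tris pH 7.4, NaCl, NP-40, deoxycholate, protease inhibitors), sonicated. Lysates with 1 nM 125I photoprobe at 4°C, UV 15 min, SDS-PAGE, autoradiography. Vector-transfected HEK293T as blank; lysate from an equal number of U937 cells as positive control.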

Assay [5] has as its system bovine coronary arteries. The following applies: cited from earlier work.
Setting [6] is: U937 cell (mixed) membranes, 1 nM photoprobe.

Take `CCCCC/C=C\C/C=C\C/C=C\C=C\C(=O)CCCC(=O)O` [5-oxo-eicosatetraenoic acid]: in assay [1] (setting [6]), the “Inhibition of photolabeling of the 47 KDa protein, in words” value (“Inhibition of photolabeling … in words” for short) was “not inhibited”.

Take `CCCCCC=CCC=CCC(O)C(O)CC=CCCCC(=O)O` (stereo not drawn) [8,9-DHET, 8,9-dihydroxyeicosatrienoic acid]: the “Inhibition of photolabeling … in words” value in assay [1] (setting [6]) is listed as “not inhibited”. In addition, in assay [2], the “Effect on 20-125I-14,15-EE5ZE binding, in words” value is “not to displace”.

For the compound `CCCCC/C=C\C/C=C\CC1OC1C/C=C\CCCC(=O)O` (stereo not drawn) [8,9-EET], in assay [1], the Ki (in general, the equilibrium dissociation constant of an inhibitor or competing ligand from its target) was determined as 444 nM.

Turning to `CCCCC/C=C\C[C@H]1O[C@H]1C/C=C\C/C=C\CCCC(=O)O` [11,12-EET], the “Inhibition of photolabeling … in words” value in assay [1] (setting [6]) was “inhibited”. Further, in assay [1], the inhibition constant Ki came to 11.2 nM.

Regarding `CCCCCC1OC1CCCCCCC/C=C\CCCC(=O)O` (stereo not drawn) [14,15-EE5ZE, 14,15-cis-epoxy-eicosa-5(Z)-enoic acid], in assay [1], the inhibition constant Ki was found to be 1100 nM.

For `CCCCCC1OC1CC=CCC=CCC=CCCCC(=O)O` (stereo not drawn) [14,15-EET, 14,15-epoxyeicosatrienoic acid], the “Inhibition of photolabeling … in words” value in assay [1] (setting [6]) and in assay [1] (U937 plasma membranes) was “inhibited” in each case. Besides, in assay [1], the Ki was 8.28 nM. Further, the concentration giving a half-maximal response (EC50) (usually the midpoint of the concentration-response curve) in assay [3] is ~2000 nM.

`CCCCCC1SC1C/C=C\C/C=C\C/C=C\CCCC(=O)O` (stereo not drawn) [14,15-Thiirane]: the “Inhibition of photolabeling … in words” value was “did not alter” in assay [1] (setting [6]) and “not inhibited” in assay [1] (U937 cell (mixed) membranes, 1 nM photoprobe, listed as thiirane analog of 14,15-EET). Further, the Ki in assay [1] was > 10000 nM.

For `[N-]=[N+]=Nc1cccc(S(=O)(=O)NC(=O)CCCCCC/C=C\CCCCC2OC2CCCCCI)c1` (stereo not drawn) [20-I-14,15-EE8ZE-APSA, 20-iodo-14,15-epoxyeicosa-8Z-enoyl-3-azidophenylsulfonamide], the “ED50 for relaxation of preconstricted bovine coronary arteries, in words” value in assay [3] (compared with 14,15-EET) is “comparable to 14,15-EET”. For the same compound, the EC50 in assay [3] is ~2000 nM.

Take `[N-]=[N+]=Nc1cccc(S(=O)(=O)NC(=O)CCCCCC/C=C\CCCCC2OC2CCCCC[125I])c1` (stereo not drawn) [20-^125I-14,15-EE8ZE-APSA]: the “Photolabeling of lysates of GPCR expressing HEK293T cells, in words” value in assay [4] is “No radiolabeled bands”.

`C#CCOc1ccccc1CCCCCC(=O)NS(C)(=O)=O` [MS-PPOH]: the “Inhibition of photolabeling … in words” value in assay [1] (setting [6]) is reported as “partially inhibited”. Also, the Ki in assay [2] (read-out: Ki, inhibition of 20-125I-14,15-EE5ZE binding) was 1560 nM. The “Effect on 14,15-EET-induced relaxations of bovine coronary arteries, in words” value (shortened to “Effect on 14,15-EET-induced relaxations”) in assay [5] is “blocked”.

Take `CCCCC[C@H](O)/C=C/[C@@H]1[C@@H](C/C=C\CCCC(=O)O)[C@H]2CO[C@@H]1C2` [U46619, 9-11-dideoxy-11α,9a-epoxymethano-prostaglandin F2α]: the “Inhibition of photolabeling … in words” value in assay [1] (setting [6]) is recorded as “not inhibited”.

As to `CC(=O)N1CCN(c2ccc(OCC3COC(Cn4ccnc4)(c4ccc(Cl)cc4Cl)O3)cc2)CC1` (stereo not drawn) [ketoconazole], the “Inhibition of photolabeling … in words” value in assay [1] (setting [6]) is listed as “partially inhibited”. The “Inhibition of 20-125I-14,15-EE5ZE binding” value in assay [2] (50 μM) was 50%.

Turning to `Clc1ccc(COC(Cn2ccnc2)c2ccc(Cl)cc2Cl)c(Cl)c1` (stereo not drawn) [miconazole], the “Inhibition of photolabeling … in words” value in assay [1] (setting [6]) is recorded as “inhibited”; in assay [1] (U937 cell (mixed) membranes, 1 nM photoprobe, listed as Miconazole), “completely blocked”. Moreover, the “Effect on 14,15-EET-induced relaxations” value in assay [5] is given as “blocked”.

On to `C=CCN1CC[C@]23c4c5ccc(O)c4O[C@H]2C(=O)CC[C@@]3(O)[C@H]1C5` [naloxone], for which, in assay [1] (setting [6]), the “Inhibition of photolabeling … in words” value is given as “not inhibited”.

With `CCCC(C(=O)OCCN(CC)CC)(c1ccccc1)c1ccccc1` [proadifen], in assay [2], the “Effect on 20-125I-14,15-EE5ZE binding, in words” value is reported as “did not alter”. For the same compound, the “Effect on 14,15-EET-induced relaxations” value in assay [5] is reported as “did not alter”.

As to `Nc1ccc(S(=O)(=O)Nc2ccnn2-c2ccccc2)cc1` [sulfaphenazole], the “Effect on 20-125I-14,15-EE5ZE binding, in words” value in assay [2] is “did not alter”.
